According to PMC6474823 (Molecular cell, 2019):

Target: Hck^3D V284C (Homo sapiens, UniProt P08631, V276C)
Test: Inhibitor IC50 determination, fluorescent SFK peptide kinase assay
Format: biochemical
Details: 1 mM ATP
How it was run: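 Kinase concentrations were set in the linear range by prior titration: Src3D WT or V284C at 7.5 nM, Hck3D WT or V284C at 5 nM. Kinase was incubated 30 min with test compound (30 μM top, 3-fold serial dilutions, 10 points) and 1 mM ATP in HEPES pH 7.5 buffer with MgCl2, EGTA, BSA, vanadate and BME. Then 20 μM pyrene-labelled SFK peptide was added for 2 h. Fluorescence was read at ex 344/em 405 nm, in triplicate.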

Hck^3D V284C, sequence (P08631 81-526 V276C): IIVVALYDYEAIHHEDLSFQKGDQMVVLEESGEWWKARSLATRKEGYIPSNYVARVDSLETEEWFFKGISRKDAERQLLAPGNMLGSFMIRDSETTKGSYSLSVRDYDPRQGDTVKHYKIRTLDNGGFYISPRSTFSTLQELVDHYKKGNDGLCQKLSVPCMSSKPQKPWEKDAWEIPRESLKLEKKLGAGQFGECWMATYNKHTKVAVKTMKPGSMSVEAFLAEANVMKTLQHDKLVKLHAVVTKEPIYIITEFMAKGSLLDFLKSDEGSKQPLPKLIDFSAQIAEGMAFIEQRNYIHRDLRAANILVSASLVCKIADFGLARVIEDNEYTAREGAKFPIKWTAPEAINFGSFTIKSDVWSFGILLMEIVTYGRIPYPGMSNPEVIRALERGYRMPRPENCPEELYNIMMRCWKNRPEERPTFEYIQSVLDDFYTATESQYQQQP

## CNC(=O)C(C#N)=Cc1c(C#Cc2cc(NC(=O)c3cccc(C(F)(F)F)c3)ccc2C)c2cncnc2n1CCOC [compound 3, (E)- and (Z)-N-(3-((6-(2-cyano-3-(methylamino)-3-oxoprop-1-en-1-yl)-7-(2-methoxyethyl)-7H-pyrrolo[2,3-d]pyrimidin-5-yl)ethynyl)-4-methylphenyl)-3-(trifluoromethyl)benzamide]
  inhibition of Hck V284C (IC50, Figure 4C): potently inhibited
